Data taken from ChEMBL document CHEMBL5058577, “EUbOPEN Chemogenomics Library 2 (Multiplex)” (2022).

System: Fibroblast
Assay: Multiplex assay against human fibroblast
Assay type: toxicity, cell-based
How it was run: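 Per cents of healthy-nucleus cells form the tubulin, mitochondrial-mass and membrane-permeability phenotype values. Live cells were stained at seeding with Hoechst33342, BioTracker Green Microtubule Cytoskeleton Dye, MitoTracker Red and Annexin V Alexa Fluor 680. After compound addition they were imaged on a CQ1 microscope at 37°C and 5% CO2, and CellPathfinder machine-learning gating split them into Hoechst high-intensity objects or normal cells, normal cells into healthy, pyknosed or fragmented nuclei, and pyknosed cells into mitotic or apoptotic.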

[1] = 12 h, 1 µM, compound concentration 1 uM, replicate 1
[2] = 12 h, 1 µM, compound concentration 1 uM, replicate 2
[3] = 12 h, 10 µM, compound concentration 10 uM, replicate 1
[4] = 12 h, 10 µM, compound concentration 10 uM, replicate 2
[5] = 24 h, 1 µM, compound concentration 1 uM, replicate 1
[6] = 24 h, 1 µM, compound concentration 1 uM, replicate 2
[7] = 24 h, 10 µM, compound concentration 10 uM, replicate 1
[8] = 24 h, 10 µM, compound concentration 10 uM, replicate 2
[9] = 48 h, 1 µM, compound concentration 1 uM, replicate 1
[10] = 48 h, 1 µM, compound concentration 1 uM, replicate 2
[11] = 48 h, 10 µM, compound concentration 10 uM, replicate 1
[12] = 48 h, 10 µM, compound concentration 10 uM, replicate 2

CCn1c(-c2nc3cc(C(=O)N4CCCC(N)C4)ccc3n2C)cc2ccccc21.Cl (stereo unspecified)
Population Apoptotic (%) [1]: 63%
Population Fragmented Nuclei (%) [1]: 17%
Population Healthy Nuclei (%) [1]: 67%
Population Hoechst High Intensity Objects (%) [1]: 3%
Population Membrane Permeable-Phenotype (%) [1]: 0%
Population Mitochondria Different-Phenotype (%) [1]: 4%
Population Mitotic Cells (%) [1]: 36%
Population Normal (%) [1]: 96%
Population Pyknosed Nuclei (%) [1]: 15%
Population Tubulin-Different-Phenotype (%) [1]: 27%
Total Cell Count [1]: 128
Population Apoptotic (%) [2]: 32%
Population Fragmented Nuclei (%) [2]: 21%
Population Healthy Nuclei (%) [2]: 54%
Population Hoechst High Intensity Objects (%) [2]: 5%
Population Membrane Permeable-Phenotype (%) [2]: 2%
Population Mitochondria Different-Phenotype (%) [2]: 17%
Population Mitotic Cells (%) [2]: 67%
Population Normal (%) [2]: 94%
Population Pyknosed Nuclei (%) [2]: 23%
Population Tubulin-Different-Phenotype (%) [2]: 41%
Total Cell Count [2]: 167
Population Apoptotic (%) [3]: 41%
Population Fragmented Nuclei (%) [3]: 22%
Population Healthy Nuclei (%) [3]: 63%
Population Hoechst High Intensity Objects (%) [3]: 1%
Population Membrane Permeable-Phenotype (%) [3]: 0%
Population Mitochondria Different-Phenotype (%) [3]: 18%
Population Mitotic Cells (%) [3]: 58%
Population Normal (%) [3]: 98%
Population Pyknosed Nuclei (%) [3]: 14%
Population Tubulin-Different-Phenotype (%) [3]: 69%
Total Cell Count [3]: 221
Population Apoptotic (%) [4]: 38%
Population Fragmented Nuclei (%) [4]: 32%
Population Healthy Nuclei (%) [4]: 37%
Population Hoechst High Intensity Objects (%) [4]: 3%
Population Mitochondria Different-Phenotype (%) [4]: 19%
Population Mitotic Cells (%) [4]: 61%
Population Normal (%) [4]: 96%
Population Pyknosed Nuclei (%) [4]: 29%
Population Tubulin-Different-Phenotype (%) [4]: 80%
Total Cell Count [4]: 186
Population Apoptotic (%) [5]: 50%
Population Fragmented Nuclei (%) [5]: 22%
Population Healthy Nuclei (%) [5]: 68%
Population Hoechst High Intensity Objects (%) [5]: 0%
Population Membrane Permeable-Phenotype (%) [5]: 0%
Population Mitochondria Different-Phenotype (%) [5]: 5%
Population Mitotic Cells (%) [5]: 50%
Population Normal (%) [5]: 99%
Population Pyknosed Nuclei (%) [5]: 9%
Population Tubulin-Different-Phenotype (%) [5]: 30%
Total Cell Count [5]: 127
Population Apoptotic (%) [6]: 55%
Population Fragmented Nuclei (%) [6]: 27%
Population Healthy Nuclei (%) [6]: 54%
Population Hoechst High Intensity Objects (%) [6]: 9%
Population Membrane Permeable-Phenotype (%) [6]: 3%
Population Mitochondria Different-Phenotype (%) [6]: 20%
Population Mitotic Cells (%) [6]: 44%
Population Normal (%) [6]: 90%
Population Pyknosed Nuclei (%) [6]: 17%
Population Tubulin-Different-Phenotype (%) [6]: 41%
Total Cell Count [6]: 184
Population Apoptotic (%) [7]: 70%
Population Fragmented Nuclei (%) [7]: 22%
Population Healthy Nuclei (%) [7]: 66%
Population Hoechst High Intensity Objects (%) [7]: 3%
Population Membrane Permeable-Phenotype (%) [7]: 0%
Population Mitochondria Different-Phenotype (%) [7]: 22%
Population Mitotic Cells (%) [7]: 29%
Population Normal (%) [7]: 96%
Population Pyknosed Nuclei (%) [7]: 10%
Population Tubulin-Different-Phenotype (%) [7]: 76%
Total Cell Count [7]: 231
Population Apoptotic (%) [8]: 59%
Population Fragmented Nuclei (%) [8]: 30%
Population Healthy Nuclei (%) [8]: 46%
Population Hoechst High Intensity Objects (%) [8]: 4%
Population Membrane Permeable-Phenotype (%) [8]: 2%
Population Mitochondria Different-Phenotype (%) [8]: 32%
Population Mitotic Cells (%) [8]: 40%
Population Normal (%) [8]: 95%
Population Pyknosed Nuclei (%) [8]: 23%
Population Tubulin-Different-Phenotype (%) [8]: 82%
Total Cell Count [8]: 189
Population Apoptotic (%) [9]: 66%
Population Fragmented Nuclei (%) [9]: 23%
Population Healthy Nuclei (%) [9]: 67%
Population Hoechst High Intensity Objects (%) [9]: 2%
Population Membrane Permeable-Phenotype (%) [9]: 1%
Population Mitochondria Different-Phenotype (%) [9]: 3%
Population Mitotic Cells (%) [9]: 33%
Population Normal (%) [9]: 97%
Population Pyknosed Nuclei (%) [9]: 8%
Population Tubulin-Different-Phenotype (%) [9]: 29%
Total Cell Count [9]: 137
Population Apoptotic (%) [10]: 51%
Population Fragmented Nuclei (%) [10]: 32%
Population Healthy Nuclei (%) [10]: 51%
Population Hoechst High Intensity Objects (%) [10]: 5%
Population Membrane Permeable-Phenotype (%) [10]: 2%
Population Mitochondria Different-Phenotype (%) [10]: 23%
Population Mitotic Cells (%) [10]: 48%
Population Normal (%) [10]: 94%
Population Pyknosed Nuclei (%) [10]: 15%
Population Tubulin-Different-Phenotype (%) [10]: 49%
Total Cell Count [10]: 193
Population Apoptotic (%) [11]: 83%
Population Fragmented Nuclei (%) [11]: 19%
Population Healthy Nuclei (%) [11]: 72%
Population Hoechst High Intensity Objects (%) [11]: 3%
Population Membrane Permeable-Phenotype (%) [11]: 0%
Population Mitochondria Different-Phenotype (%) [11]: 22%
Population Mitotic Cells (%) [11]: 16%
Population Normal (%) [11]: 96%
Population Pyknosed Nuclei (%) [11]: 8%
Population Tubulin-Different-Phenotype (%) [11]: 85%
Total Cell Count [11]: 232
Population Apoptotic (%) [12]: 60%
Population Fragmented Nuclei (%) [12]: 33%
Population Healthy Nuclei (%) [12]: 57%
Population Mitochondria Different-Phenotype (%) [12]: 16%
Population Mitotic Cells (%) [12]: 40%
Total Cell Count [12]: 231
